Measured values from ChEMBL document CHEMBL1132320, “Evaluation of the desferrithiocin pharmacophore as a vector for hydroxamates” (1999).
Several values for one entry are separate records, joined by “and”; a condition that tells them apart may be missing. Identical values can stand only once.

Legend:
Type in all cases: functional
[1] = tested on: Rattus norvegicus; assay: Efficiency is defined as net iron excretion in rats at the dose of 150 umol/kg administered perorally.
Procedure, shortened: (§1)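 Male Sprague–Dawley rats (~400 g) with bile-duct cannulas, under sodium pentobarbital (55 mg/kg ip) anesthesia, housed in metabolic cages with free water. Chelator is given as a single dose in 40% Cremophor RH-40/H2O (v/v). Bile is collected at 3-h intervals for 24 h and urine every 24 h. Iron is measured by flame atomic absorption. Efficiency = (treated minus control iron excretion)/theoretical output, as %; bile/urine split reported.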

[2] = tested on: Rattus norvegicus; assay: Efficiency is defined as net iron excretion in rats at the dose of 150 umol/kg administered subcutaneously.; procedure, shortened: as §1
[3] = tested on: Monkey; assay: The efficiency was calculated by averaging the iron output for 4 days before the administration of the drug, subtracting these numbers from the 2-day iron clearance after the administration of the drug at the dose of 150 umol/kg administered perorally in monkeys.
Procedure, shortened: (§2)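 Cebus apella monkeys iron-loaded with iv iron dextran (200–300 mg Fe/kg per slow 45–60 min infusion, to about 500 mg Fe/kg), rested ≥60 days. Chelator is given in 40% Cremophor RH-40/H2O (v/v). Feces and urine are collected from 4 days before to 5 days after dosing. Iron is measured by flame atomic absorption. Efficiency = (2-day post-drug iron minus 4-day baseline average)/theoretical output, as %.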

[4] = tested on: Monkey; assay: The efficiency was calculated by averaging the iron output for 4 days before the administration of the drug, subtracting these numbers from the 2-day iron clearance after the administration of the drug at the dose of 300 umol/kg administered subcutaneously in monkeys.; procedure, shortened: as §2
[5] = tested on: Monkey; assay: The efficiency was calculated by averaging the iron output for 4 days before the administration of the drug, subtracting these numbers from the 2-day iron clearance after the administration of the drug at the dose of 300 umol/kg administered perorally in monkeys.; procedure, shortened: as §2
[6] = tested on: Monkey; assay: The efficiency was calculated by averaging the iron output for 4 days before the administration of the drug, subtracting these numbers from the 2-day iron clearance after the administration of the drug at the dose of 150 umol/kg administered subcutaneously in monkeys.; procedure, shortened: as §2
[7] = tested on: Monkey; assay: The efficiency was calculated by averaging the iron output for 4 days before the administration of the drug, subtracting these numbers from the 2-day iron clearance after the administration of the drug at the dose of 225 umol/kg administered perorally in monkeys.; procedure, shortened: as §2

Row | SMILES | Efficiency [1] | Efficiency [2] | Efficiency [3] | Efficiency [4] | Efficiency [5] | Efficiency [6] | Efficiency [7]
1 | O=C([C@H]1CSC(c2ncccc2O)=N1)N(O)CCOCCOCCN(O)C(=O)[C@H]1CSC(c2ncccc2O)=N1 | 4.6% | 20.6% | – | – | – | – | –
2 | O=C(O)[C@H]1CSC(c2ncccc2O)=N1 | 2.4% | 1.8% | 4.8% | 8.3% | 8% | – | –
3 | O=C(C1CSC(c2ncccc2O)=N1)N(O)Cc1ccccc1 (stereo not given) | 1% | 1.4% | – | – | <0.5% | – | –
4 | CN(O)C(=O)[C@H]1CSC(c2ncccc2O)=N1 | 3.1% | 5.3% | 6.9% | – | 13.2% | 11.7% | –
5 | CC(=O)N(O)CCCCCN(O)C(=O)[C@H]1CSC(c2ncccc2O)=N1 | 2.8% | 8.5% | – | – | – | – | 3.2% and 12.8%
6 | O=C(c1ccccc1O)N(O)CCOCCOCCN(O)C(=O)c1ccccc1O | <0.5% | 0.8% | – | – | – | – | –
